The text below walks through data of ChEMBL document CHEMBL1123621, “Total synthesis and biological evaluation of structural analogues of compactin and dihydromevinolin” (J Med Chem, 1987).

The target in test [1] is T1, 3-hydroxy-3-methylglutaryl-coenzyme A reductase (Rattus norvegicus, UniProt P51639).
T1 sequence (P51639 whole entry): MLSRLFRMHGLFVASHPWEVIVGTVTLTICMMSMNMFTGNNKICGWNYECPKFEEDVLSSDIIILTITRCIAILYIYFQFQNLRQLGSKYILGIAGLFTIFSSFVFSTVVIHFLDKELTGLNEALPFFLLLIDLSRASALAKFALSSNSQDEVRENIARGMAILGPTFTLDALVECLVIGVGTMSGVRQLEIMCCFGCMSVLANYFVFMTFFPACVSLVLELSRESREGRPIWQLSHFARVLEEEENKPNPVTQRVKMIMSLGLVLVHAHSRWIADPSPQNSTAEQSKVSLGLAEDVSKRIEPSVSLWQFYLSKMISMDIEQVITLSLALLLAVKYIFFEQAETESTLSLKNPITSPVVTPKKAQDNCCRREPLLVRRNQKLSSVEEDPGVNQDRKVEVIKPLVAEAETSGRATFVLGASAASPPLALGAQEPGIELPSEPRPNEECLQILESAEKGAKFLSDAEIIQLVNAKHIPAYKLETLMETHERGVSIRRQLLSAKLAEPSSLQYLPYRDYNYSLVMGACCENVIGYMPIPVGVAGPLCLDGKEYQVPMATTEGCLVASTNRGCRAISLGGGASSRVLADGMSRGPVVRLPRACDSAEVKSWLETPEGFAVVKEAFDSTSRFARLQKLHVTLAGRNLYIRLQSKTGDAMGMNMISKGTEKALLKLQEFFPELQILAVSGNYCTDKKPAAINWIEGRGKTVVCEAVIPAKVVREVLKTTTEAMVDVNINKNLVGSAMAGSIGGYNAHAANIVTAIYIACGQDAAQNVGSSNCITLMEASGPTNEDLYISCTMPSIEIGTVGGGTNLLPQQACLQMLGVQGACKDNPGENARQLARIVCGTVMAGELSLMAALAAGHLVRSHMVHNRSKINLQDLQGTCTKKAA
Put plainly: Inhibition of HMG-CoA reductase in rat liver microsomes. More on the design: species or system Microsome. Conditions: read-out: I50. In a few lines:
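Rat liver microsomes (0.068 mg protein) in 150 mM phosphate pH 6.8, 180 mM KCl, 16 mM EDTA, 9 mM DTT, 10.0 mM glucose 6-phosphate, 2.1 mM NADP, G6P dehydrogenase, 20 μM (R,S)-[3-14C]HMG-CoA. Lactones were preincubated 30 min at 37 °C for ring opening. Inhibitors were given in DMSO. Reaction stopped with KOH; initial mevalonate rate measured. Four concentrations over four log units, in duplicate; I50 extrapolated from %inhibition vs log concentration.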

Test [2] concerns the target T1, 3-hydroxy-3-methylglutaryl-coenzyme A reductase. Put plainly: Binding affinity against HMG-CoA reductase in rat liver microsomes. More on the design: species or system Microsome. In short, it runs like this:
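Rat liver microsomes (Edwards preparation, stored at -78 °C), 1.3 mg (0.068 mg protein) per 500 μL assay; 150 mM phosphate pH 6.8, 180 mM KCl, 16 mM Na2EDTA, 9 mM DTT, 10.0 mM glucose 6-phosphate, 2.1 mM NADP, 2 U G6P dehydrogenase, 20 μM (R,S)-[3-14C]HMG-CoA; lactones preincubated 30 min at 37 °C for ring opening; inhibitors in DMSO; KOH stop; four concentrations in duplicate; I50 extrapolated from %inhibition vs log concentration.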

With `CC[C@H](C)C(=O)O[C@@H]1CCC=C2C=C[C@@H](C)[C@@H](COC(=O)CCCC(=O)O)[C@@H]21`, the IC50 in test [1] was 110000 nM.
With `CC[C@H](C)C(=O)O[C@H]1CCC=C2C=C[C@H](C)[C@H](COC(=O)C[C@H](O)CC(=O)O)[C@H]21`, in test [1], the IC50 stood at 5000 nM.
For the molecule `CC[C@H](C)C(=O)O[C@@H]1CCC=C2C=C[C@@H](C)[C@@H](COC(=O)C[C@@H](O)CC(=O)O)[C@@H]21`, in test [1], the IC50 was above 25000 nM.
As to `CC[C@H](C)C(=O)O[C@@H]1CCC=C2C=C[C@@H](C)[C@@H](COC(=O)C[C@H](O)CC(=O)O)[C@@H]21`, the IC50 in test [1] is 25000 nM.
On to `CC[C@H](C)C(=O)O[C@H]1CCC=C2C=C[C@H](C)[C@H](CC[C@@H]3C[C@H](O)CC(=O)O3)C21` (some centres not stated), for which the IC50 in test [1] came to 4000 nM.
As to `CC[C@H](C)C(=O)O[C@H]1CCC=C2C=C[C@H](C)[C@H](/C=C/C(=O)C[C@@H](O)CC(=O)O)[C@H]21`, in test [1], the IC50 came out at 630 nM.
In the case of `CC[C@H](C)C(=O)O[C@@H]1CCC=C2C=C[C@@H](C)[C@@H](CC[C@H]3C[C@@H](O)CC(=O)O3)[C@@H]21`, in test [1], the IC50 came to 79000 nM.
Take `CC[C@H](C)C(=O)O[C@@H]1CCC=C2C=C[C@@H](C)[C@@H](CC[C@@H]3C[C@@H](O)CC(=O)O3)[C@@H]21`: the IC50 in test [1] was 10000 nM.
On the same count and under the same terms, as for `CC[C@H](C)C(=O)O[C@H]1CCC=C2C=C[C@H](C)[C@H](CC[C@H]3C[C@H](O)CC(=O)O3)C21` (some centres not stated), the figure is 2000 nM.
Turning to `CC[C@H](C)C(=O)O[C@H]1CCC=C2C=C[C@H](C)[C@H](CC[C@H]3C[C@@H](O)CC(=O)O3)C21` (some centres not stated), in test [1], the IC50 came to 2000 nM.
The same measure, in the same setting: next, `CC[C@H](C)C(=O)O[C@H]1CCC=C2C=C[C@H](C)[C@H](COC(=O)CCCC(=O)O)C21` (some centres not stated): 7100 nM.
`CC[C@H](C)C(=O)O[C@H]1C[C@@H](C)C[C@@H]2C=C[C@H](C)[C@H](/C=C/C(=O)C[C@@H](O)CC(=O)O)C12` (some centres not stated): in test [1], the IC50 was found to be 320 nM.
Consider `CC[C@H](C)C(=O)O[C@H]1CCC=C2C=C[C@H](C)[C@H](CC[C@@H]3C[C@@H](O)CC(=O)O3)[C@H]21` [MEVASTATIN], for which the IC50 in test [1] is 13 nM. Moreover, in test [2], the affinity corresponds to a Ki of 1.4 nM.
Take `CC[C@H](C)C(=O)O[C@H]1C[C@@H](C)C[C@@H]2C=C[C@H](C)[C@H](CC[C@@H]3C[C@@H](O)CC(=O)O3)C12` (some centres not stated): the IC50 in test [1] came out at 1.6 nM.
For `CC[C@H](C)C(=O)O[C@H]1CCC=C2C=C[C@H](C)[C@H](COC(=O)C[C@@H](O)CC(=O)O)[C@H]21`, the IC50 in test [1] was 630 nM.
Turning to `CC[C@H](C)C(=O)O[C@H]1CCC=C2C=C[C@H](C)[C@H](CCC(=O)C[C@@H](O)CC(=O)O)[C@H]21`, the IC50 in test [1] worked out at 32 nM.
